Hits are enriched below; roughly 1.4% of the tested compounds scored in any of these assays.
Calpain2 inh – blocks pig calpain II enzyme activity; purified calpain II, fluorogenic peptide substrate, 30 min; inhibition, % at 16 µM; 220,000 compounds, 0.37% hits; AID 1236;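 active = inhibition above about 50%, limit read from the data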
Thrombin inh – inhibitors of human thrombin; P00734; alpha-thrombin, Boc-VPR-AMC fluorogenic substrate cleavage; inhibition, % at 5 µM; 220,000 compounds, 0.26% hits; AID 1046;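 active = inhibition at or above 40%; inactive = inhibition below 40%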
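Material: human alpha-thrombin protein. Incubation: reaction at ambient temperature. Technique: fluorescence of released AMC, ex 355 nm, em 460 nm. Control set: no-compound enzyme wells and no-enzyme blanks. Also added: Boc-VPR-AMC substrate, 15 µM final. Buffer or medium: pH 7.5 Tris (50 mM) with NaCl 150 mM, Tween 20 0.05%.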
FXIa inh – inhibitors of human coagulation factor XIa; purified FXIa, Boc-Glu-Ala-Arg-AMC fluorogenic substrate; P03951; 220,000 compounds, 0.14% hits; AID 798; inhibition, % at 5 µM;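 active = inhibition of at least 40%; inactive = inhibition below 40%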;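 note: fluorescence of freed AMC excited at 355 nm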
Target sequence (P03951 19-387 limits assumed): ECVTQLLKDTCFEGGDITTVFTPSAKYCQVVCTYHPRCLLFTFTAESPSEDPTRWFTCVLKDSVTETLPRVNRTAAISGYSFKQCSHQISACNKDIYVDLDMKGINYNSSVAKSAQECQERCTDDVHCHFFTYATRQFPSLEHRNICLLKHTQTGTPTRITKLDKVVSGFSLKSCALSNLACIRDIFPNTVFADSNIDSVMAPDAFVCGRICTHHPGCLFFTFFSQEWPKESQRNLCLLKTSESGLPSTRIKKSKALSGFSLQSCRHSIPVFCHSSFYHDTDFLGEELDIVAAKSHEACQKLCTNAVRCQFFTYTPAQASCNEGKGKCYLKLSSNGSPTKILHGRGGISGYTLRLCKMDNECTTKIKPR
Target sequence (P03951 388-625 limits assumed): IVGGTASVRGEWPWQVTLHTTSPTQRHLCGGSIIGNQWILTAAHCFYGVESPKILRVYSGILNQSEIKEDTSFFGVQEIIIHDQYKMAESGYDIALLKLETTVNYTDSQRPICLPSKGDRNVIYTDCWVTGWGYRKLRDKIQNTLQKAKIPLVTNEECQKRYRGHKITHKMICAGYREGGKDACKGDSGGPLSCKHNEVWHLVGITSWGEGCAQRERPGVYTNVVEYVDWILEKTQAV
FXIIa inh 1536 – inhibitors of human coagulation factor XIIa | AID 800 | inhibition, % at 5 µM | 220,000 compounds, 0.3% hits | P00748 | purified FXIIa, Boc-QGR-AMC fluorogenic substrate, 2 h; in the data active = inhibition above about 40%
hK5 inh – blocks human kallikrein 5 protease activity | Q9Y337 | recombinant hK5, fluorogenic AMC substrate cleavage | inhibition, % at 5 µM | 210,000 compounds, 0.59% hits | AID 873;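 active = inhibition of 40% or more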
Furin inh – blocks human furin protease activity | P09958 | purified furin, fluorogenic substrate cleavage | inhibition, % at 20 µM or 30 µM | 220,000 compounds, 0.061% hits | AID 463115; in the data active = inhibition above about 25%
Of the large screens only hits and unclear results are named; the others gave an inactive call.

N#Cc1sc2nc(-c3ccccc3)cc(C(F)(F)F)c2c1N	Thrombin inh 50.0
COc1ccc(N2CCN(C(c3ccccc3OC)c3nnnn3C3CCCC3)CC2)cc1 (centres undefined)	none
CCCN1CCN(C(=O)Cn2c(=O)oc3cc(S(=O)(=O)NCc4ccccc4)ccc32)CC1	none
C=CCn1c(SCC(=O)Nc2cccnc2Cl)nnc1-c1ccc(Cl)cc1	FXIIa inh 1536 41
Cn1c(=N)n(CC(=O)c2cccs2)c2ccccc21	hK5 inh 45
Cc1ccccc1CNC(=O)CC1C(=O)NCCN1Cc1c(F)cccc1Cl (centres undefined)	none
CN(C(=O)CSc1nnc(NCc2ccccc2)s1)C1CCS(=O)(=O)C1 (centres undefined)	none
CC(C)(C)OC(=O)NCCC(=O)N/N=C/c1ccc2nccnc2c1	none
O=C1C(Cl)=C(Nc2ccc(O)cc2)C(=O)c2ccccc21	none
CN=C(c1ccc([N+](=O)[O-])cc1)N1CCCCC1	none
O=C(O)c1cc([N+](=O)[O-])ccc1NCc1ccccc1Cl	Thrombin inh 40.7 (no result: hK5 inh)
Cc1ccccc1N1CCN(Cc2c[nH]c3ccccc23)CC1	FXIIa inh 1536 48
C=CCNC(=O)N[C@@H](CCSC)C(=O)OC	none
COc1ccc(S(=O)(=O)N2CCCCCC2)cc1NC(=O)Cc1cc(OC)c(OC)c(OC)c1	none
COc1cc(C(=O)NCC(=O)OCn2nnc3ccccc3c2=O)cc(OC)c1OC	FXIa inh 40
C#CCOCCOCCOCCNc1nc(N2CCN(C(=O)[C@H]([C@@H](C)CC)n3cc([C@@H](N)CO)nn3)CC2)nc(N2CCN(C(=O)[C@H](Cc3cc4ccccc4[nH]3)n3cc([C@@H](N)Cc4ccc(O)cc4)nn3)CC2)n1	none
O=C1C2C3C=CC(CC3)C2C(=O)N1/N=C/c1c(O)ccc2ccccc12 (centres undefined)	none
O=C(NCc1ccco1)c1c2c(nc3ccccc13)CCC2	FXIIa inh 1536 48
CCn1c(SCC(=O)c2ccccc2)nnc1-c1cnccn1	hK5 inh 43
CCN(/N=C/c1ccc(Cl)cc1)c1cc(=O)n(C)c(=O)[nH]1	none
O=C1CC(c2ccccc2)CC(=O)C1=CN1CCCC1 (centres undefined)	Furin inh 32.6
Cc1cc(NS(=O)(=O)c2ccc(NC(=S)NC(=O)c3ccc(C(C)(C)C)cc3)cc2)no1	Calpain2 inh 63
O=C(O)c1cc2n(n1)CCN(Cc1ccccc1Cl)C2=O	none
COc1ccc2c(c1)C(c1ccc(N3CCOCC3)cc1)=NNC(c1cccnc1)=N2	hK5 inh 93.8
CSC1=N/C(=C\c2ccc(C)o2)C(=O)S1	Thrombin inh 104.3, hK5 inh 101.5
CCCCOc1ccc(-c2ncc(Cl)cn2)cc1	Furin inh 28
COC(=O)/C(=C/Nc1ccccc1)[N+](=O)[O-]	FXIIa inh 1536 45.8
Cc1[nH]c(=O)[nH]c(=O)c1/C=N/NC(=O)[C@H](C)N	hK5 inh 52
CN(CC1CCCO1)S(=O)(=O)c1ccc(C(=O)Nc2ccc3c(c2)OCO3)cc1 (centres undefined)	hK5 inh 61
Cc1nn(-c2ccccc2)c(N)c1C(O)(CC(=O)C(F)(F)F)C(F)(F)F (centres undefined)	none
O=C(Nc1ccccc1F)c1ccc(CNS(=O)(=O)c2cccc(C(F)(F)F)c2)cc1	none
Cn1c(SCC(=O)c2ccccc2)nnc1-c1cnccn1	none
CCOC(=O)/C(=N\Nc1cccc(C(F)(F)F)c1)N1CCOCC1	hK5 inh 52
O=c1c(Cl)c(Cl)cnn1Cc1ccc(F)cc1	FXIIa inh 1536 52
Cc1ccc(C(=O)ONc2ccc(N=O)cc2)cc1	FXIIa inh 1536 44
Cn1nnnc1SC(C(=O)Nc1cccc(C(F)(F)F)c1)c1ccccc1 (centres undefined)	Calpain2 inh 54
CCN(CC)P(=O)(Nc1ccc([N+](=O)[O-])cc1)c1c(C)nn(CCC#N)c1NC(=O)c1ccc(Cl)cc1Cl (centres undefined)	none
Cc1cc2c(c(=O)n1C)C(Cc1ccccc1)C(C#N)=C(N)O2 (centres undefined)	FXIIa inh 1536 45
Cc1cc(NC(=O)COC(=O)c2cccc(S(=O)(=O)N(C)C3CCCCC3)c2)no1	FXIIa inh 1536 43.3
COc1cc([N+](=O)[O-])ccc1NC(=O)NCc1ccco1	none (no result: hK5 inh)
C/C(N)=C(/C#N)C(=O)COC(=O)CC12CC3CC(CC(C3)C1)C2	Calpain2 inh 65
CC(C)(C)C(=O)NC(=S)NNC(=O)c1ccc(Cl)cc1Cl	none
O=C(NCCN=C1NS(=O)(=O)c2ccccc21)c1ccco1	hK5 inh 74.0
C=CCOc1cccc(NC(=O)c2ccccc2SC)c1	none
Nc1cc(S(=O)(=O)N2CCCCC2)ccc1Oc1ccccc1	Calpain2 inh 51
CN(C)c1ccc(/C=C(\C#N)C(=O)NCc2ccco2)cc1	none
O=C(c1ccc(-c2nnc(-c3ccccc3)o2)cc1)N1CCCCCC1	Calpain2 inh 60
O=C(N[C@H](C(=O)O)c1ccccc1)C1CCC(Cn2nnc3ccccc3c2=O)CC1 (some centres undefined)	FXIIa inh 1536 43
CC1(C)CC2CC(C)(CN2C(=O)c2cc(-c3ccccc3O)on2)C1 (centres undefined)	hK5 inh 45
O=C(NC1=NCCS1)Nc1ccccc1	none
NCCCC[C@H]1CNC(=O)C(=O)N1CC1CCCCC1	none
CCCCCC(=O)Nc1cccc(C2=NOC3(C2)C[C@@H](C(N)=O)N(C(=O)c2cc([N+](=O)[O-])cc([N+](=O)[O-])c2C)C3)c1 (some centres undefined)	FXIa inh 40
Oc1ccc(-c2nc3ccccc3s2)cc1	Thrombin inh 42
CCN(CC)c1ccc(/C=N/NC(=O)c2cccc(S(=O)(=O)N3CCOCC3)c2)cc1	none
CC(=O)c1ccc(NC(=O)c2ccc(CNc3c(N4CCCC4)c(=O)c3=O)cc2)cc1	none
c1ccc2c(C3=NNC(=NC4CC4)SC3)c[nH]c2c1	none
CCOC(=O)CCSc1n[nH]c(=S)s1	none
O=[N+]([O-])c1ccc(C2Nc3cccc4cccc(c34)N2)cc1	hK5 inh 63
COc1cccc(-c2csc(N3CCN(C(=S)Nc4ccccc4)CC3)n2)c1	hK5 inh 112
O=C(Nc1ccc(N2CCCC2)c(Cl)c1)c1ccc([N+](=O)[O-])cc1	none
COc1ccc(NC(=O)C(NC(=O)c2ccc(=O)[nH]c2)c2ccc(OC)cc2)cc1 (centres undefined)	none

Bioassay records: PubChem BioAssay, several laboratories
